Only some compounds are listed: those with a hit (about 3.5% of all), similar ones and a draw of the others.
MrgX1 allo act: human MrgX1 positive allosteric modulation, primary screen | B-score at 10 µM | Q96LB2 | AID 588675 | MrgX1-HEK293, Fluo-4 calcium flux, FDSS; hits give high values | actives 0.63% (n = 310,000);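 active = plate-corrected calcium response at least 3 library SD above typical, normal starting fluorescence, not activating the receptor alone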;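 note: compound read alongside a low EC10 to EC30 dose of BAM8-22 agonist; peak minus trough fluorescence over baseline measured at the second addition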
Target sequence (Q96LB2 whole entry, looked up): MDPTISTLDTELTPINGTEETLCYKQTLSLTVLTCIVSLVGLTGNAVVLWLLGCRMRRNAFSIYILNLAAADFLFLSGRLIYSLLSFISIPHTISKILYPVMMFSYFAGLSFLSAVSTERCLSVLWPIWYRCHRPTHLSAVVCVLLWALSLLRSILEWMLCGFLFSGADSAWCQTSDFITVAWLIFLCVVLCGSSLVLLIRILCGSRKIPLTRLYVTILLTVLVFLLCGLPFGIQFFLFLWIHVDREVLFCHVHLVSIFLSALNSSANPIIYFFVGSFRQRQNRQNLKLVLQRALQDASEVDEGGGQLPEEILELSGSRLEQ
MrgX1 antag: blocks BAM8-22 activation of human MrgX1 receptor; MRGX1-HEK293 calcium flux, Fluo-4, BAM8-22 antagonism; hits give low values; actives 1.3% (n = 310,000); B-score at 10 µM; AID 588676; Q96LB2;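 active = calcium-response B-score plate-corrected more than 3 library SD below zero, starting fluorescence within 5 deviations, no agonist response on first addition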;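 note: peak minus trough fluorescence over baseline after final BAM8-22 challenge near maximal dose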
MrgX1 ag: human MrgX1 receptor agonism, primary screen; actives 0.44% (n = 310,000); MrgX1-HEK293 cells, Fluo-4 calcium fluorescence, agonist mode; hits give high values; AID 588627; B-score at 10 µM;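 active = calcium response B-score plate-corrected fluorescence ratio at least 3 library SD, with starting fluorescence B-score inside 5 SD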
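Assay system: stable human MrgX1 HEK293 cell line. Quantity: 15,000 cells per well. Schedule: cells plated overnight, dye loaded 0.5 h 37 °C, 0.5 h room temperature. Detection: Fluo-4 NW calcium-flux fluorescence, kinetic read. Read-out basis: peak-minus-minimum fluorescence over baseline, converted to B scores. Control set: positive and negative control wells on each plate.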
RGS4 inh: human RGS4 inhibition. HEK293 M3R/RGS4 inducible, Fluo-4 calcium flux; hits give high values; triggered by carbachol at its EC20. B-score at 10 µM. actives 0.45% (n = 310,000);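 active = B-score, a plate-corrected calcium signal, over three deviations above library mean, with baseline fluorescence within five deviations of library mean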;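 note: RGS4 expression induced by doxycycline in cells with stable M3 receptor; B-score is computed from the integrated fluorescence ratio over baseline after carbachol; higher B-score means a larger calcium signal and so more RGS4 inhibition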
Target sequence (P49798 whole entry, looked up): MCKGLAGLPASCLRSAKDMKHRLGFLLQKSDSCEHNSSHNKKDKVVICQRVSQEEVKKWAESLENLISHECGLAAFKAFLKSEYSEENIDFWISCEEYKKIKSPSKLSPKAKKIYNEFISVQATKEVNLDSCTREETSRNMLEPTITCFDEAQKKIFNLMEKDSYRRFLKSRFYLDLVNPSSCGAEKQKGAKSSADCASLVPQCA
RGS4 act: RGS4 potentiation or activation; HEK293 M3R/inducible RGS4, carbachol calcium flux Fluo4; hits give low values; B-score at 10 µM; actives 0.92% (n = 310,000); AID 463111;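 active = B-score of the integrated calcium signal more than 4 SD below the library mean, with starting fluorescence not abnormally high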;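 note: negative B-score means reduced calcium response which marks RGS4 activation or potentiation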
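System – HEK293 FlpIn-TREx cells, stable M3R, doxycycline-inducible RGS4 · Reagent – ECmax carbachol challenge · Times – compound preincubation 20 min at room temperature before agonist · Technique – Fluo4 fluorescence kinetic imaging of calcium · Measure – B score of integrated Fluo4 ratio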
RGS4 inh valid: RGS4 inhibitor validation; HEK293 M3R/RGS4, carbachol calcium Fluo-4 fluorescence; carbachol added at its EC20; 0 = buffer wells, 100 = carbachol control; AID 492999; actives 65% (n = 1,700); calcium response, % at 10 µM; shares compounds with RGS4 inh;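 active = duplicate-averaged calcium response above the buffer-only control mean plus 5 SD of those controls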;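 note: integrated fluorescence ratio F max minus min over baseline F0; higher response in RGS4-induced cells means RGS4 inhibition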
RGS4 uninduced: checks RGS4 inhibitor effects in non-induced HEK293 M3R cells | activity (percent), % at 10 µM | AID 493000 | shares compounds with RGS4 inh | carbachol calcium Fluo-4; submaximal (EC20) carbachol stimulus; buffer wells 0%, carbachol control wells 100% | actives 20% (n = 1,900); call rule not given here;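 note: RGS4 induction absent so cells express M3R without RGS4; higher means more calcium signal and flags a non-specific hit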
M3R basal Ca ctr: second counter-screen for RGS4 inhibitors: non-induced cells without carbachol; shares compounds with RGS4 inh; HEK293 M3R/RGS4 non-induced, Fluo-4 calcium, no carbachol; normalised: buffer wells 0%, carbachol wells 100%; calcium response (agonist-mode artifact), % at 10 µM; actives 22% (n = 1,900); AID 493001;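 active = duplicate-averaged calcium rise in uninduced cells above buffer wells' mean plus 5 SD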
* = called active by the depositor; i = inactive; nt = no result given.

SMILES	MrgX1 allo act	MrgX1 antag	MrgX1 ag	RGS4 inh	RGS4 act	RGS4 inh valid	RGS4 uninduced	M3R basal Ca ctr
COc1ccc(OC)c(/C=C/c2[nH]c(=O)[nH]c(=O)c2[N+](=O)[O-])c1	nt	nt	nt	10*	i	34%*	i	i
O=[N+]([O-])c1ccc(OCC(O)CN(C2CCCCC2)C2CCCCC2)cc1 (stereo not given)	i	i	i	i	i	nt	nt	nt
C/C(=N\N=C(/N)SC1CC(=O)N(c2cccc(Cl)c2)C1=O)c1cccs1 (stereo not given)	i	i	i	i	i	nt	i	i
C/C(=N\N=C1\NC(=O)C(CC(=O)Nc2ccc(Cl)cc2)S1)c1ccco1 (stereo not given)	i	i	i	i	i	nt	nt	nt
CCOc1ccc(/C(O)=C2/C(=O)C(=O)N(c3nc(C)c(C)s3)C2c2ccco2)cc1 (stereo not given)	i	i	i	i	i	nt	i	i
CC(=O)CCc1oc2ccc(NC(C)=O)cc2c1-c1ccc(C)o1	i	i	i	5.3*	i	i	i	i
CC(C)CN1C(=S)SC(C)(C)C1n1oc(=O)n(-c2ccccc2)c1=O (stereo not given)	i	i	i	i	i	nt	nt	nt
CC(C)CC(=O)/C(=C/c1ccc(N(C)C)cc1)n1cncn1	i	i	i	i	i	nt	nt	nt
O=[N+]([O-])c1cc(-c2csc(NC(CO)c3nc4ccccc4n3CCOCCO)n2)ccc1Cl (stereo not given)	i	i	i	7.7*	i	6.0%*	40%*	i
COC(=O)/C=c1\sc2ncnn2c1=O	i	i	i	11*	i	i	i	i
COc1ccc(-n2c(-c3ccc(Cl)cc3)c[nH]c2=S)cc1	i	i	i	i	i	nt	nt	nt
Cc1nc(N2C(=O)C(=O)/C(=C(/O)c3ccccc3)C2c2ccco2)sc1C (stereo not given)	i	i	i	6.4*	i	8.5%*	i	i
CC12CCC(C(=O)Nc3ccc(Br)cn3)(OC1=O)C2(C)C (stereo not given)	i	i	i	i	i	nt	nt	nt
COc1ccccc1NC(=O)CC1S/C(=N/N=C2\CCCc3ccccc32)NC1=O (stereo not given)	i	i	i	6.1*	i	60%*	62%*	i
O=C1NC(c2ccccc2)=C(c2nc3ccccc3s2)C(c2ccc(F)cc2)N1 (stereo not given)	i	i	i	i	i	nt	i	i
CCOc1ccc(NC(=O)CN2CCN(C(=O)C3CCCO3)CC2)cc1 (stereo not given)	i	i	i	i	i	nt	nt	nt
CCCCCOc1ccc(Br)cc1CSC(=N)N	nt	nt	nt	i	i	nt	nt	nt
Cc1cc(C)c2nc(NNC(=O)c3ccc(S(=O)(=O)N4CCc5ccccc5C4)cc3)sc2c1	i	i	i	6.5*	i	11%*	i	i
COc1cc(C=O)ccc1Oc1nnnn1-c1ccc(C(N)=O)cc1	i	i	i	i	i	nt	nt	nt
CN1C(=O)/C(=C/c2cccc([N+](=O)[O-])c2)C(=O)N1c1ccccc1	i	i	i	36*	i	44%*	37%*	i
CCOC(=O)/C(C#N)=C/c1cc2cc(C)c(C)cc2nc1Cl	i	i	i	i	i	nt	nt	nt
O=C1NC(=O)/C(=C/c2ccc(-c3cc(C(=O)O)ccc3Cl)o2)S1	i	i	i	6.2*	i	12%*	i	i
CN(CCCNC(=O)Cn1c(=O)c2cccn2c2ccccc21)Cc1ccccc1	i	i	i	23*	i	i	i	i
O=C1/C(=C\c2cccnc2)Sc2ccccc21	i	i	i	5.1*	i	32%*	36%*	39%*
Cc1cc(N(CCO)CCO)ccc1N=Nc1cc(F)ccc1F	i	i	i	7.3*	i	18%*	41%*	i
SMILES	MrgX1 allo act	MrgX1 antag	MrgX1 ag	RGS4 inh	RGS4 act	RGS4 inh valid	RGS4 uninduced	M3R basal Ca ctr
Cc1c(OCC(=O)N[C@@H](Cc2ccccc2)C(=O)O)ccc2c3c(c(=O)oc12)CCC3	i	i	i	i	i	i	i	i
Cc1cc(C)cc(NC(=O)[C@H](NC(=O)[C@@H]2Cc3ccccc3CN2)c2ccccc2)c1	i	i	i	i	i	nt	nt	nt
N#C/C(=C\c1cccc(Br)c1)C(=O)N1CCCCC1	i	i	i	6.5*	i	25%*	i	i
CCCCC1=CC2=C(c3ccco3)C(=O)C(C)(OC(=O)c3ccc(OC)cc3)C(=O)C2=CN1CCCCO (stereo not given)	i	i	i	i	i	i	i	i
CC1=NN(c2ccc(C(=O)O)cc2)C(=O)/C1=C\c1ccc(OC(=O)c2cccs2)cc1	i	i	i	13*	i	24%*	i	i
Cc1sc2nc(C3CC3)nc(NCCNS(C)(=O)=O)c2c1C	i	i	i	i	i	nt	nt	nt
O=C(N/N=C/C(Br)=C/c1ccccc1)c1n[nH]c2c1CCC2	i	i	i	5.1*	i	18%*	i	i
CCOC(=O)/C(=C/c1ccc(OC(=O)c2ccncc2)cc1)C(C)=O	i	i	29*	7.6*	i	28%*	42%*	16%*
CN(Cc1ccccn1)C(=O)C1CCC(=O)N(Cc2cccc(C(F)(F)F)c2)C1 (stereo not given)	i	i	i	i	i	nt	nt	nt
COc1ccc(OC)c(S(=O)(=O)N2CCC(C(=O)N3CCOCC3)CC2)c1	i	i	i	i	i	i	i	i
Cc1ccc(-c2nc(CSc3nc4ccccc4c(=O)n3CCO)cs2)cc1	i	i	i	i	i	nt	nt	nt
C=CCN(C(=O)c1csnn1)C(C(=O)NCc1ccc(F)cc1)c1ccccc1F (stereo not given)	i	i	i	i	i	nt	nt	nt
OC(c1cc(C(F)(F)F)nc2c(Cl)cc(Cl)cc12)C1CCCCN1 (stereo not given)	i	i	i	13*	i	24%*	i	14%*
Cc1cc(Nc2ccccc2)n2nc(C)c(-c3ccccc3)c2n1	i	i	i	i	i	i	i	i
CC(C)(C)c1ccc(Cn2nnc3c(=O)[nH]c(C4CCN(C(=O)Cc5cccs5)CC4)nc32)cc1	i	i	i	5.4*	i	27%*	i	i
Fc1ccc(-c2[nH]ncc2CN2CCN(c3ccc(F)cc3)CC2)cc1	i	i	i	6.9*	i	22%*	50%*	i
CC(C)(C)OC(=O)NCCCC1=CC2=CC(=O)C(C)(O)C(=O)C2=CO1 (stereo not given)	i	i	i	i	i	nt	nt	nt

High-throughput results deposited in PubChem by Johns Hopkins Ion Channel Center.
